Test results published in ChEMBL document CHEMBL1159304, “Cryphonectric acid and other minor metabolites from a hypovirulent strain of Cryphonectria parasitica” (J Nat Prod, 2002).
Calls of active or inactive are those of the source. The rule behind the calls is not given here.

Key:
Solanum lycopersicum [1] = experiment: Inhibition of tomato seedling growth at 100 uM; format: functional; parameters: scale not given: the % may be the effect or the level left
Outline: (§1)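 Tomato seedlings were conditioned 24 h in water, which was then replaced with filter-sterilized (0.2 µm) test solutions at 2, 0.2, 0.1 or 0.01 mM. Phytotoxic symptoms and root growth inhibition were scored at 24, 48 and 72 h. Each assay was run twice on 10 replicate seedlings.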

Solanum lycopersicum [2] = experiment: Inhibition of tomato seedling growth at 200 uM; format: functional, organism-based; outline: as §1
Solanum lycopersicum [3] = experiment: Inhibition of tomato seedling growth at 10 uM; format: functional; parameters: scale not given: the % may be the effect or the level left; outline: as §1
Solanum lycopersicum [4] = experiment: Induction of necrotic symptoms in tomato leaves up to 2 mM by tomato seedling bioassay; format: functional, organism-based; outline: as §1
[5] = Cytotoxicity against bovine endothelial cells at 12.5 uM; format: cell-based, Bos taurus; settings: cattle, endothelial cell
Endothelial cell [6] = experiment: Antiangiogenic activity in bovine endothelial cells assessed as inhibition of cell migration at 12.5 uM; format: functional, cell-based; settings: Bos taurus
Endothelial cell [7] = experiment: Antiangiogenic activity in bovine endothelial cells assessed as inhibition of cell migration at 50 uM; format: functional, cell-based; settings: Bos taurus
[8] = Cytotoxicity against bovine endothelial cells at 50 uM; format: cell-based, Bos taurus; settings: cattle, endothelial cell

Structure (SMILES)	Activity (Solanum lycopersicum [1])	Activity (Solanum lycopersicum [2])	Activity (Solanum lycopersicum [3])	Activity (Solanum lycopersicum [4])	Activity [5]	Activity (Endothelial cell [6])	Activity (Endothelial cell [7])	Activity [8]
COc1cc(O)c2c(=O)oc(CC(C)O)cc2c1 (stereo not given) [DIAPORTHIN]	75%	Active	50%	inactive	–	–	–	–
O=C(O)c1cc(O)c(C2OC(=O)c3c(O)cc(O)cc32)c(O)c1 (stereo not given) [CRYPHONECTRIC ACID]	Active	–	–	inactive	Non-toxic	inactive	inactive	Non-toxic
